Converted amounts (≈) assume the structure as drawn. The source made the active and inactive calls. No cut-off for these calls is given here.
Tests used:
[1] = tested on: Klebsiella pneumoniae; assay: Inhibition of RND efflux pump in Klebsiella pneumoniae isolate 116381 assessed as potentiation of minocycline-induced antibacterial activity by measuring fold reduction in minocycline MIC at 8 ug/ml after 18 to 24 hrs by microbroth dilution assay
In short: (§1)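 Absolute minocycline MIC taken from checkerboard broth dilution with a fixed 8 μg/mL adjuvant. Inoculum was a 0.5 McFarland saline suspension diluted 1:50 in MHB, incubated 37 °C for 18 h. MIC is the lowest concentration with no growth.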

[2] = tested on: Pseudomonas aeruginosa PAO1; assay: Inhibition of RND efflux pump in Pseudomonas aeruginosa PAO1 assessed as potentiation of minocycline-induced antibacterial activity at 8 ug/ml after 18 to 24 hrs by checker board assay
In short: (§2)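 Checkerboard in MHB: antibiotic 2-fold diluted along one axis, test agent 2-fold diluted along the other. Overnight culture standardized to 0.5 McFarland in saline, diluted 1:50 in MHB, added to wells, incubated 37 °C for 18 h. MIC is the lowest concentration with no growth. FIC = MIC in combination / MIC alone; FIC index = sum of both FICs.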

[3] = tested on: Pseudomonas aeruginosa PAO1; assay: Inhibition of RND efflux pump in Pseudomonas aeruginosa PAO1 assessed as potentiation of doxycycline-induced antibacterial activity by measuring fold reduction in doxycycline MIC at 8 ug/ml after 18 to 24 hrs by microbroth dilution assay relative to doxycycline alone
In short: (§3)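 Checkerboard broth microdilution: antibiotic 2-fold diluted along one axis, adjuvant 2-fold diluted along the other. Overnight culture standardized to 0.5 McFarland in saline, diluted 1:50 in MHB, added to wells, 37 °C for 18 h. MIC is the lowest concentration with no growth. FIC = MIC in combination / MIC alone; FICI = sum of the two FICs; FICI ≤0.5 is synergy.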

[4] = tested on: Pseudomonas aeruginosa; assay: Antibacterial activity against Pseudomonas aeruginosa isolate 101885 after 18 to 24 hrs by microbroth dilution assay; format: functional; in short: as §3
[5] = tested on: Pseudomonas aeruginosa; assay: Inhibition of RND efflux pump in Pseudomonas aeruginosa isolate P259-96918 assessed as potentiation of minocycline-induced antibacterial activity at 8 ug/ml after 18 to 24 hrs by checker board assay; in short: as §2
[6] = tested on: Pseudomonas aeruginosa; assay: Inhibition of RND efflux pump in Pseudomonas aeruginosa isolate P259-96918 assessed as potentiation of minocycline-induced antibacterial activity by measuring minocycline MIC at 8 ug/ml after 18 to 24 hrs by microbroth dilution assay (reference value: 32 ug/ml); in short: as §1
[7] = tested on: Pseudomonas aeruginosa; assay: Inhibition of RND efflux pump in Pseudomonas aeruginosa isolate P260-97103 assessed as potentiation of minocycline-induced antibacterial activity at 0.25 times antibacterial MIC after 18 to 24 hrs by checker board assay; in short: as §2
[8] = tested on: Pseudomonas aeruginosa; assay: Inhibition of RND efflux pump in Pseudomonas aeruginosa isolate P260-97103 assessed as potentiation of minocycline-induced antibacterial activity by measuring minocycline MIC at 0.25 times antibacterial MIC after 18 to 24 hrs by microbroth dilution assay (reference value: 8 to 16 ug/ml); in short: as §3
[9] = tested on: Pseudomonas aeruginosa; assay: Antibacterial activity against Pseudomonas aeruginosa isolate P262-101856 after 18 to 24 hrs by microbroth dilution assay; format: functional; in short: as §3
[10] = tested on: Pseudomonas aeruginosa; assay: Inhibition of RND efflux pump in Pseudomonas aeruginosa isolate P262-101856 assessed as potentiation of minocycline-induced antibacterial activity at 8 ug/ml after 18 to 24 hrs by checker board assay; in short: as §2
[11] = tested on: Pseudomonas aeruginosa; assay: Inhibition of RND efflux pump in Pseudomonas aeruginosa isolate P262-101856 assessed as potentiation of minocycline-induced antibacterial activity by measuring minocycline MIC at 8 ug/ml after 18 to 24 hrs by microbroth dilution assay (reference value: 128 to 256 ug/ml); in short: as §1
[12] = tested on: Pseudomonas aeruginosa; assay: Inhibition of RND efflux pump in colistin-resistant Pseudomonas aeruginosa isolate 101243 assessed as potentiation of minocycline-induced antibacterial activity by measuring minocycline MIC at 8 ug/ml after 18 to 24 hrs by microbroth dilution assay (reference value: 32 ug/ml); in short: as §3
[13] = tested on: Pseudomonas aeruginosa; assay: Inhibition of RND efflux pump in Pseudomonas aeruginosa isolate P259-96918 assessed as potentiation of minocycline-induced antibacterial activity by measuring fold reduction in minocycline MIC at 8 ug/ml after 18 to 24 hrs by microbroth dilution assay; in short: as §3
[14] = tested on: Pseudomonas aeruginosa; assay: Inhibition of RND efflux pump in Pseudomonas aeruginosa isolate P260-97103 assessed as potentiation of minocycline-induced antibacterial activity by measuring fold reduction in minocycline MIC at 0.25 times antibacterial MIC after 18 to 24 hrs by microbroth dilution assay; in short: as §3
[15] = tested on: Pseudomonas aeruginosa; assay: Inhibition of RND efflux pump in Pseudomonas aeruginosa isolate P262-104354 assessed as potentiation of minocycline-induced antibacterial activity by measuring fold reduction in minocycline MIC at 0.25 times antibacterial MIC after 18 to 24 hrs by microbroth dilution assay; in short: as §3
[16] = tested on: Enterobacter cloacae; assay: Inhibition of RND efflux pump in Enterobacter cloacae isolate 117029 assessed as potentiation of minocycline-induced antibacterial activity by measuring fold reduction in minocycline MIC at 8 ug/ml after 18 to 24 hrs by microbroth dilution assay; in short: as §1
[17] = tested on: Enterobacter cloacae; assay: Inhibition of RND efflux pump in Enterobacter cloacae isolate 117029 assessed as potentiation of minocycline-induced antibacterial activity at 8 ug/ml after 18 to 24 hrs by microbroth dilution assay; in short: as §2
[18] = tested on: Klebsiella pneumoniae; assay: Antibacterial activity against Klebsiella pneumoniae isolate 116381 after 18 to 24 hrs by microbroth dilution assay; format: functional; in short: as §2
[19] = tested on: Enterobacter cloacae; assay: Antibacterial activity against Enterobacter cloacae isolate 117029 after 18 to 24 hrs by microbroth dilution assay; format: functional; in short: as §2
[20] = tested on: Pseudomonas aeruginosa; assay: Induction of cytoplasmic membrane depolarization in Pseudomonas aeruginosa PAO1 by DiSC3(5) dye based fluorescence assay; format: functional
In short: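 Cytoplasmic membrane depolarization in P. aeruginosa PAO1, monitored by DiSC3(5) fluorescence across a range of compound concentrations. Colistin served as positive control.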

[21] = tested on: Pseudomonas aeruginosa PAO1; assay: Inhibition of RND efflux pump in Pseudomonas aeruginosa PAO1 assessed as potentiation of chloramphenicol-induced antibacterial activity […] by microbroth dilution assay
[22] = tested on: Pseudomonas aeruginosa PAO1; assay: Inhibition of RND efflux pump in Pseudomonas aeruginosa PAO1 assessed as potentiation of trimethoprim-induced antibacterial activity […] by microbroth dilution assay
[23] = tested on: Pseudomonas aeruginosa PAO1; assay: Inhibition of RND efflux pump in Pseudomonas aeruginosa PAO1 assessed as potentiation of vancomycin-induced antibacterial activity […] by microbroth dilution assay
[24] = tested on: Pseudomonas aeruginosa; assay: Reduction in flagellum-dependant motility in Pseudomonas aeruginosa PAO1 after 20 hrs by swimming motility test; format: functional
In short: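 PAO1 flagellum-dependent swimming motility on swimming plates containing sub-MIC compound, compared with plates without compound.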

[25] = tested on: Pseudomonas aeruginosa; assay: Potentiation of minocycline-induced antibacterial activity against mexAB-oprM/mexCD-oprJ/mexEF-oprN/mexXY/mexJK/opmH deficient Pseudomonas aeruginosa PAO750 after 18 to 24 hrs by microbroth dilution assay; format: functional
[26] = tested on: Pseudomonas aeruginosa PAO1; assay: Inhibition of RND efflux pump in Pseudomonas aeruginosa PAO1 assessed as increase in tetracycline uptake measured at 1 min interval for 30 mins by fluorescence assay
In short: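 Tetracycline uptake assay in P. aeruginosa PAO1: enhancement of tetracycline fluorescence as it enters cells, monitored with compound present at several concentrations.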

[27] = tested on: Pseudomonas aeruginosa PAO1; assay: Inhibition of RND efflux pump in Pseudomonas aeruginosa PAO1 assessed as potentiation of gentamicin-induced antibacterial activity after 18 to 24 hrs by checker board assay; in short: as §2

NC[C@H]1C[C@H](C(=O)N[C@H](CCc2ccccc2)C(=O)Nc2ccc3ccccc3c2)N(CCCCCCCCCCCCO[C@@H]2[C@@H](O[C@H]3O[C@H](CO)[C@@H](O)[C@H](N)[C@H]3O)[C@H](N)C[C@H](N)[C@H]2O[C@H]2O[C@H](CN)[C@@H](O)C[C@H]2N)C1
fold change (FC) [1]: 4 to 256
fractional inhibitory concentration index (FICI) [2]: 0.09
fold change (FC) [3]: 8 to 64
MIC [4]: 16 µg/mL (≈ 15 µM)
fractional inhibitory concentration index (FICI) [5]: 0.03
MIC [6]: < 0.5 µg/mL
fractional inhibitory concentration index (FICI) [7]: 0.31
MIC [8]: 0.5 µg/mL
MIC [9]: 32 µg/mL (≈ 30.1 µM)
fractional inhibitory concentration index (FICI) [10]: 0.08
MIC [11]: < 1 µg/mL
MIC [12]: 0.5 µg/mL
fold change (FC) [13]: 8 to 256
fold change (FC) [14]: 8 to 256
fold change (FC) [15]: 8 to 256
fold change (FC) [16]: 4 to 256
fractional inhibitory concentration index (FICI) [17]: 0.13
MIC [18]: > 32 µg/mL
MIC [19]: 32 µg/mL (≈ 30.1 µM)
Activity [20]: Dose-dependent effect
fractional inhibitory concentration index (FICI) [21]: < 0.1
fractional inhibitory concentration index (FICI) [22]: < 0.1
fractional inhibitory concentration index (FICI) [23]: < 0.15
Activity [24]: Dose-dependent effect
Activity [25]: inactive
inhibition [26]: Dose-dependent effect
fractional inhibitory concentration index (FICI) [27]: > 1.5

Source: ChEMBL document CHEMBL4017460, “A Tobramycin Vector Enhances Synergy and Efficacy of Efflux Pump Inhibitors against Multidrug-Resistant Gram-Negative Bacteria” (J Med Chem, 2017)
